Source: PubChem (several laboratories)
Sampled rows, rich in hits. Any-hit rate of the full collection: about 1.7%.
APJ antagonist: antagonists of human APJ apelin receptor. P35414. CHO-K1 APJ beta-arrestin complementation, luminescence. inhibition, % at 20 µM. actives 0.32% (n = 330,000). AID 2521;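 active means inhibition above about 40% at 20 µM, limit read from the data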;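 further: cells challenged with 10 nM apelin-13 agonist together with compound; plate controls were apelin-13 plus DMSO wells for no effect and DMSO wells lacking apelin-13 for full effect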
APJ agonist: APJ receptor agonism. CHO-K1 APJ PathHunter beta-arrestin, luminescence; 0% DMSO wells, 100% apelin. activation, % at 20 µM. actives 0.11% (n = 330,000). P35414;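 active means activation more than six SD over the plate average, tested at 20 µM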;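 further: 0% = DMSO alone and 100% = apelin-13 at 10 nM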
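Test system: CHO-K1 APJ beta-arrestin complementation cell line | Compound: Single test compound dose, 20 µM final, 1% DMSO | Incubation: Compound 90 min 25 °C, reagent 1 h | Measured by: beta-gal luminescence | Read-out basis: APJ–arrestin association signal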
B2AR ag: human beta-2 adrenergic receptor agonism by FAP; P07550; Am2.2-beta2AR cells, FAP receptor internalization, flow cytometry; response, % (concentration not given with the values); actives 0.43% (n = 340,000);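 active means response above a set limit, near 3 SD of response in nonfluorescent compounds, cut at about 42% in these data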
PfGluPho inh: PfG6PD (Plasmodium falciparum) enzyme inhibition; PfGluPho enzyme, NADPH resazurin-diaphorase fluorescence; actives 0.78% (n = 350,000); inhibition, % at 20 µM; AID 504690;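 active means inhibition reaching at least a set limit at 20 µM in the primary screen, cut at about 59% in these data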;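 further: 0% = DMSO wells with substrate and 100% = DMSO wells lacking glucose-6-phosphate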
CXCR6 block: inhibitors of human CXCR6 receptor | O00574 | CHO-K1 PathHunter CXCR6 beta-arrestin, luminescence | inhibition, % at 20 µM | actives 0.36% (n = 360,000) | AID 602244; in the data active means inhibition above about 34%, passing the limit was not always enough;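 further: antagonist mode with CXCL16 agonist at 10 nM final; 0% = 10 nM CXCL16 with DMSO and 100% = unstimulated wells without agonist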
Target sequence (O00574 whole entry, looked up): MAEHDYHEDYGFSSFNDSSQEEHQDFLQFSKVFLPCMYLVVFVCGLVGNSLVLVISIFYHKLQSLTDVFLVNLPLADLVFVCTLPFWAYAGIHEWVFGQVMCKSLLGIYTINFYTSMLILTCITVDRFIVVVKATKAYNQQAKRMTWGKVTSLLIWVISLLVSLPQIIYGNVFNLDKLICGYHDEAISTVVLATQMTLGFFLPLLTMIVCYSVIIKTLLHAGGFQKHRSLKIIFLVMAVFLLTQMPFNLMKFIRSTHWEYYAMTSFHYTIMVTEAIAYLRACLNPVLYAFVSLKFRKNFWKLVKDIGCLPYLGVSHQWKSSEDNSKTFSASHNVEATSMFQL
CCR6 antag: antagonists of human CCR6 receptor. P51684. CHO-K1 CCR6 PathHunter beta-arrestin, luminescence, CCL20-stimulated. inhibition, % at 20 µM. actives 0.49% (n = 340,000). AID 493098;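 active means compounds whose inhibition of the agonist-driven luminescence signal at 20 µM reaches about 50%, limit read from the data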;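 further: cells stimulated with CCL20 at 14 nM final; plate controls were DMSO with CCL20 for no effect and DMSO without agonist for full effect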
PfGluPho conf: PfG6PD inhibition, single-dose confirmed. recombinant PfGluPho, NADPH-diaphorase-resazurin fluorescence. inhibition, % at 20 µM. actives 34% (n = 2,400). shares compounds with PfGluPho inh;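 active means inhibition of at least 50% at 20 µM in any single replicate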;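 further: 0% = DMSO with substrate and 100% = DMSO lacking glucose-6-phosphate substrate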
Diaph ctr 10uM: diaphorase inhibition or oxidation at 10 uM NADPH | shares compounds with PfGluPho inh | diaphorase-coupled resazurin reduction, fluorescence, NADPH 10 uM | inhibition, % at 20 µM | actives 39% (n = 820) | AID 504862;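 active means average inhibition reaching 50% or more with the compound at 20 µM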;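 further: resorufin red fluorescence formed as diaphorase reduces resazurin using NADPH; 0% = DMSO with enzyme and 100% = DMSO without enzyme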
Diaph ctr 30uM: counter-screen for P. falciparum G6PD inhibitors: diaphorase inhibitors, oxidizers; shares compounds with PfGluPho inh; Diaphorase/resazurin coupled assay, resorufin fluorescence, 30 uM NADPH; inhibition, % at 20 µM; actives 29% (n = 820);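 active means inhibition averaging 50% or more, tested at 20 µM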;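 further: 0% = DMSO with enzyme and 100% = DMSO wells lacking diaphorase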
CXCR6 confirm: confirmation of human CXCR6 receptor antagonists; shares compounds with CXCR6 block; CHO-K1 CXCR6 PathHunter beta-arrestin, luminescence; inhibition, % at 20 µM; actives 65% (n = 700);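 active means mean inhibition over four retests above 40%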;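 further: receptor stimulated with 10 nM CXCL16 agonist; beta-galactosidase fragment complementation upon beta-arrestin recruitment to receptor; plate controls were CXCL16 plus DMSO for no effect and DMSO without CXCL16 for full effect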
Starred values were filed as active, the others as inactive; . = not tested or not shown.

SMILES	APJ antagonist	APJ agonist	B2AR ag	PfGluPho inh	CXCR6 block	CCR6 antag	PfGluPho conf	others
CC(=O)n1cc(C=C2C(=O)NC(=O)NC2=O)c2ccccc21	-12.9	-1.3	11.4	66.4*	3.4	5.9	-20.0
O=C1NC(=S)NC(=O)C1=Cc1c(Cl)cccc1Cl	.	.	37.5	29.5	10.9	18.7	.
COc1cc(/C=C/c2nc3ccccc3c(=O)n2-c2cccc(O)c2)ccc1O	13.4	-3.3	-100.9	24.7	5.2	4.2	.
CC1=C(O)C(=O)C=C2C1=CC=C1C2(C)CCC2(C)C3CC(C)(C(=O)O)CCC3(C)CCC12C (stereo not given)	.	.	105.0*	80.5*	64.1*	.	71.1*	Diaph ctr 10uM=-15.2;Diaph ctr 30uM=-16.0;CXCR6 confirm=53.3*
COc1cc(/C=C/c2nc3ccccc3c(=O)n2-c2ccccc2O)ccc1O	-14.3	-2.2	-48.4	84.3*	-12.8	-5.2	38.7
COc1c(OP2(=S)OCC(C)(C)CO2)cnn(C2CCCCC2)c1=O	.	.	.	.	7.4	.	.
Cc1ccc(CCN2CC(C(=O)N3CCC4(CC3)OCCO4)CC2=O)cc1 (stereo not given)	2.4	-2.4	-0.4	-10.6	8.0	-5.4	.
CN1CCc2cc3c(c4c2C1Cc1ccccc1-4)OCO3 (stereo not given)	-6.3	1.9	3.4	88.9*	-15.6	-6.5	24.2
O=C1NC(=O)C(=Cc2ccc(-c3cc(Cl)ccc3[N+](=O)[O-])o2)C(=O)N1	.	.	1.6	69.2*	15.8	8.2	24.8
O=c1[nH]sc2cc(F)ccc12	.	.	4.4	63.3*	1.0	5.9	52.5*	Diaph ctr 10uM=-5.0;Diaph ctr 30uM=-9.3
CN1CCc2cc(O)cc3c2[C@H]1Cc1ccc(O)c(O)c1-3	2.9	-3.9	-8.5	86.1*	-4.8	-13.5	83.1*	Diaph ctr 10uM=24.5;Diaph ctr 30uM=6.2
CCCN1CCc2cc(O)cc3c2[C@H]1Cc1ccc(O)c(O)c1-3	-0.1	-1.0	0.5	86.2*	-1.0	3.2	77.3*	Diaph ctr 10uM=18.8;Diaph ctr 30uM=29.9
CSCCC(c1nnnn1-c1ccc2c(c1)OCCO2)N1CCC(n2c(=O)[nH]c3ccccc32)CC1 (stereo not given)	.	.	.	.	3.4	.	.
CCC(=NCc1ccco1)c1c(O)[nH]c(=O)[nH]c1=O	-2.3	-0.9	-0.9	-24.1	-9.3	14.4	.
COC(=O)C1=C(C(=O)OC)C2OC1c1cc3ccccc3cc12	.	.	16.9	49.1	85.1*	109.2*	.	CXCR6 confirm=91.1*
COc1ccc(-n2nnnc2C(c2cccc3ccccc23)N2CCC3(CC2)C(=O)NCN3c2ccccc2)cc1 (stereo not given)	.	.	.	.	-4.6	.	.
C=CCn1c(O)c(C(C)=NCC2CCCO2)c(=O)[nH]c1=O (stereo not given)	-2.8	-0.4	13.0	4.1	-2.7	-4.6	.
COCCNC(=O)c1c(N)n(Cc2ccco2)c2nc3ccccc3nc12	18.9	-6.1	-4.8	59.9*	5.1	7.7	-2.4
O=C1NC(=S)NC(=O)C1=Cc1ccc(Br)s1	-21.8	-2.1	54.0*	64.8*	12.0	22.6	84.0*	Diaph ctr 10uM=-23.6;Diaph ctr 30uM=-15.6
CC1(C)OC1COc1c2occc2cc2ccc(=O)oc12 (stereo not given)	-56.1	1.1	-23.7	6.0	0.1	-1.1	.
COc1cc2c(cc1O)C[C@H]1c3c(cc(O)c(OC)c3-2)CCN1C	-4.8	13.3	-3.7	-3.1	-8.7	4.9	.
C=CCNC(=O)c1c(N)n(Cc2ccco2)c2nc3ccccc3nc12	11.0	-1.6	6.1	31.7	11.0	15.5	.
CC(C)=CCOc1c2occc2cc2ccc(=O)oc12	7.5	0.1	-9.9	67.7*	-2.0	11.3	44.7
NC(=O)CSc1nnc([C@@H](N)Cc2c[nH]c3ccccc23)o1	-14.4	-2.5	-1.1	-2.4	-11.3	-24.6	.
Cc1ccc(-n2c(=S)[nH]c3ccccc3c2=O)cc1C	.	.	.	-1.3	7.6	.	.
SMILES	APJ antagonist	APJ agonist	B2AR ag	PfGluPho inh	CXCR6 block	CCR6 antag	PfGluPho conf	others
O=[N+]([O-])c1ccc(N2CCCC(C(F)(F)F)C2)c2ccncc12 (stereo not given)	-46.2	11.5	-9.7	19.5	-3.1	0.2	.
O=C1NC(=O)C(=Cc2csc3ccccc23)C(=O)N1	-8.1	-0.5	23.8	65.2*	-9.1	-8.0	31.4
O=C1NC(=O)C(=Cc2ccc(-c3ccccc3[N+](=O)[O-])o2)C(=O)N1	-1.5	4.0	-7.7	87.9*	5.3	10.9	76.0*	Diaph ctr 10uM=15.7;Diaph ctr 30uM=4.7
O=C(Cc1cccs1)N1CCC2(CC1)OCCO2	-0.6	1.5	-5.8	-19.1	-2.4	2.6	.
COC(=O)C1=C(c2ccc(-c3ccccc3)c(F)c2)C[C@@H]2CC[C@H]1N2C(=O)NC1CC1	3.0	-2.9	-1.1	3.0	-2.8	3.2	.
C[C@]12CCC3C(CC[C@H]4C[C@@H](O)CC[C@]34C)C1C/C(=N/O)[C@@H]2O (stereo not given in full)	5.2	-1.9	-8.3	-12.9	-4.5	1.7	.
